Source: PubChem BioAssay
Shown are actives, neighbours in structure and some others; about 29% of the full set was active somewhere.
CYP2C19 inh – inhibitors of human CYP2C19; P33261; CYP2C19 Supersomes, luciferin-H EGE luminescence, 30 min; inhibition, % at 5 µM; hit rate 21% among 96,000; AID 778;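 active = CYP2C19 inhibition above a set limit at 5 µM in the primary screen, cut at about 50% in these data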;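 note: plate controls were negative control wells for no effect and 2.5 mM tranylcypromine positive control for full effect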
Target sequence (P33261 whole entry, looked up): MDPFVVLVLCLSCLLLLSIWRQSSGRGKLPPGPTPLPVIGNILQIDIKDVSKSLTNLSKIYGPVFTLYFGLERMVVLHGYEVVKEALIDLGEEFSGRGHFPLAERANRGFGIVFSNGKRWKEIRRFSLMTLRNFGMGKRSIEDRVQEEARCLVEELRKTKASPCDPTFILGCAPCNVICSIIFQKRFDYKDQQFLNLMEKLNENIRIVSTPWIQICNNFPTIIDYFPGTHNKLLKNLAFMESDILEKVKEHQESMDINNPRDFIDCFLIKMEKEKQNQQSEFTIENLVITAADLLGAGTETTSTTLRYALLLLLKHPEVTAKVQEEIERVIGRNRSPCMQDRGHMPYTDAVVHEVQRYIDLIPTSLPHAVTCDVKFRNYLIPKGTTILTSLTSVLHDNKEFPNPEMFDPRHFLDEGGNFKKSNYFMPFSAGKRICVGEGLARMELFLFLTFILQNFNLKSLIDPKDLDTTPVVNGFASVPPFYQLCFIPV
CYP2C9 act – increases human cytochrome P450 2C9 activity; P11712; recombinant CYP2C9, luciferin-H conversion, luminescence; active compounds read high; factor 1 = untreated enzyme, 0 = blocked; activation factor at 5 µM; hit rate 1.4% among 96,000;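 active = activation factor of 2 or more for CYP2C9 at a 5 µM dose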;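 note: 0 = sulfaphenazole-blocked wells and 1 = vehicle-only wells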
Ecoli tolC – growth inhibitors of E. coli BW25113 tolC mutant; OD615; growth inhibition, % at 10 µM (by protocol); hit rate 2.2% among 65,000; AID 573;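 active = growth inhibition at or above a cutoff equal to the mean over every tested compound plus 3 SD, cut at about 60% in these data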;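 note: growth measured after 20 h incubation at 37 °C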
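Doses: one dose of 10 µM final / Material: E. coli BW25113 ΔtolC::kan, tolC deletion mutant strain / Buffer or medium: LB with kanamycin 50 µg/mL / Evaluation: percent growth inhibition / Detection: optical density read at 615 nm / Incubation: 37 °C, 20 h exposure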
Ecoli WT expand – growth inhibitors of E. coli BW25113 wild type; OD600 absorbance; growth inhibition, % at 100 µM; hit rate 0.15% among 98,000;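 active = growth inhibition above about 50% at one test dose, limit read from the data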;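 note: growth measured after 20 h incubation at 37 °C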
CYP2C9 inh – inhibitors of human CYP2C9. P11712. CYP2C9 Supersomes, luciferin-H conversion, luminescence. inhibition, % at 5 µM. hit rate 20% among 96,000;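 active = blocking of liver enzyme CYP2C9 beyond about 50% at 5 µM, limit read from the data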
CYP2C19 activ – increases human CYP2C19 enzyme activity. AID 1025. 96,000 tested, under 10 active. activation factor at 5 µM. recombinant CYP2C19, luciferin-H EGE luminescence; active compounds read high; 0 = fully inhibited enzyme, 1 = untreated enzyme;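 active = activation factor of at least 2 at 5 µM in the primary screen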;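 note: 0 = wells with 2.5 mM tranylcypromine and 1 = vehicle-only wells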
Starred values were filed as active, the others as inactive; x = no result shown.

SMILES	CYP2C19 inh	CYP2C9 act	Ecoli tolC	Ecoli WT expand	CYP2C9 inh	CYP2C19 activ
COc1cc2c(cc1OC)C1=NC(=O)CN1C(SCc1ccccc1)=N2	-11.3	1.1	x	3.0	-9.5	1.1
CN(c1ccccc1)S(=O)(=O)c1cc(C(=O)N2CCN(c3ccccn3)CC2)ccc1Cl	73.1*	0	13.2	-7.0	99.4*	0.3
CC(c1ccc(Br)cc1)N1CC23C=CC(O2)C(C(=O)O)C3C1=O (stereo unspecified)	-5.7	1.2	-7.5	10.0	-19.3	1.1
CCN(CC)c1ccc(/C=C(/C#N)c2nc3ccccc3[nH]2)c(OC(C)C)c1	48.5	0.3	x	-28.0	73.5*	0.5
CCC(=O)N1CCN(c2ccc(Cl)cc2NC(=O)c2ccc(Br)o2)CC1	x	x	-2.9	x	x	x
Cc1[nH]c2ccccc2c1SCC(=O)N1CCCc2ccccc21	75.9*	0.9	x	-11.0	8.7	0.2
CN(C)CCNc1oc(COc2cccc(Cl)c2)nc1C#N	-12.3	1.3	-10.3	3.0	-27.5	1.1
CC1CCCCN1C(=O)/C(=C\c1ccccc1)c1ccccc1 (stereo unspecified)	49.0	0.2	x	7.0	83.6*	0.5
COc1ccc2nc(NC(=O)C3CCN(S(=O)(=O)c4cccs4)CC3)sc2c1	84.1*	0.3	x	-11.0	67.0*	0.2
COc1ccc(C)cc1S(=O)(=O)N(CC(=O)O)c1ccccc1	-3.9	0.5	10.2	8.0	49.5	1
Cc1cc(NC(=O)CSc2nc3ccccc3c(=O)n2CCCC(=O)NCc2ccccc2)n[nH]1	86.6*	0.2	x	-3.0	77.7*	0.1
CC(C)c1[nH]nc2c1C(c1cccc(OC(=O)N3CCOCC3)c1)C(C#N)=C(N)O2 (stereo unspecified)	-5.6	1	4.0	-9.0	3.0	1.1
COc1ccc(C(=O)/C=C/Nc2cc(C)on2)c(OC)c1	11.3	1.5	-6.5	3.0	-50.6	0.9
CCN(CC)C(=O)C(=O)c1cccn1-c1ccccc1C#N	17.6	1.1	x	4.0	-6.9	0.8
CCC(Cc1ccccc1)NC(=O)CSc1ccsc1[N+](=O)[O-] (stereo unspecified)	72.2*	0.7	x	-5.0	26.6	0.3
O=C(Nc1cccc(O)c1)c1ccccc1	-11.3	1.1	-8.8	18.0	-9.2	1.1
CC(C)(C)N1CC(c2nc3ccccc3n2CCOc2ccccc2)CC1=O (stereo unspecified)	61.8*	0.2	x	3.0	83.0*	0.4
CC1(C)Cc2ccccc2C2CC(O)C(=O)N21 (stereo unspecified)	-6.3	1.1	-18.7	0.0	-9.2	1.1
Cc1[nH]c2ccccc2c1Cc1nnc(SCC(=O)NCc2ccco2)o1	46.7	2.6*	2.5	3.0	-157.7	0.5
CCN(CC(=O)Nc1c(C(=O)OC)[nH]c2ccc(Cl)cc12)c1ccc2c(c1)OCO2	88.0*	0	20.1	-14.0	96.9*	0.1
CCOC(=O)C1=C(C)N=c2s/c(=C3\C(=O)Nc4ccccc43)c(=O)n2C1c1ccc2c(c1)OCO2 (stereo unspecified)	11.2	0.4	9.6	-16.0	58.9*	0.9
COc1ccc(CCNC(=O)CSc2nnc(CNC(=O)c3ccccc3F)o2)cc1OC	6.2	0.8	-17.4	-2.0	15.0	0.9
COc1ccc(Cn2c(CCC(=O)O)nc3cccnc32)cc1	-12.8	0.9	-16.4	-4.0	7.4	1.1
CCOC(=O)C1=C(N)Oc2c(c(=O)[nH]c3ccccc23)C1c1ccccc1 (stereo unspecified)	1.7	0.3	x	-2.0	74.2*	1
CC(=O)NC(Cc1ccccc1F)C(=O)NC1CCN(C(=O)c2cnccn2)CC1 (stereo unspecified)	-0.4	1	-15.9	1.0	-1.1	1
SMILES	CYP2C19 inh	CYP2C9 act	Ecoli tolC	Ecoli WT expand	CYP2C9 inh	CYP2C19 activ
COc1n[nH]c2nncnc12	-21.4	1.2	-18.2	1.0	-23.7	1.2
NC(=O)c1c(NC(=O)CSc2nnc(-c3ccco3)n2-c2ccccc2)sc2c1CCC2	69.4*	0.1	16.2	-10.0	94.4*	0.3
Cc1ccc(NC(=O)c2ccc(S(=O)(=O)N3CCC(C)CC3)cc2)cc1	23.0	0.7	x	-2.0	26.4	0.8
OCCCc1nc2n(n1)C(c1ccccc1)C=C(c1ccccc1)N2 (stereo unspecified)	-1.3	1	-5.3	-11.0	-1.9	1
COC(=O)c1ccccc1NC(=O)CN(C)S(=O)(=O)c1ccc(OC)c(C)c1	99.6*	1.1	13.0	-8.0	-14.2	0
COc1ccc(Cl)cc1Nc1nc(N2CCCC2)nc(N2CCCC2)n1	-11.7	1	8.2	x	1.2	1.1
Cc1cccc(-c2nc(=S)c3c(o2)CCCC3)c1	13.9	2.5*	x	0.0	-145.5	0.9
COc1ccc(-n2nc3c(c2NC(=O)c2c(-c4ccccc4Cl)noc2C)CS(=O)(=O)C3)cc1	49.6	0.2	2.4	1.0	82.5*	0.5
CCn1c(CNC(=O)c2ccccc2)nc2ccccc21	x	x	0.7	x	x	x
CN(CC(=O)N1CCc2ccccc2C1)S(=O)(=O)c1ccc2c(c1)c(=O)n(C)c(=O)n2C	-17.0	0.9	-1.9	2.0	12.4	1.2
Cn1c(=O)[nH]c(=O)c2c1nc(Br)n2CCCO	-2.1	0.5	8.2	10.0	46.5	1
CCCn1cc(S(=O)(=O)CC(=O)N2CCc3ccccc32)c2ccccc21	86.6*	0.2	15.9	-3.0	78.9*	0.1
CSc1nc2ccc(S(=O)(=O)N(C)C)cc2s1	86.4*	0.7	x	-2.0	31.2	0.1
Cc1ccccc1NC1=C(Cl)C(=O)OC1NC(=O)c1ccccc1 (stereo unspecified)	60.7*	0.3	x	-7.0	72.3*	0.4
COc1ccc(Cn2nnc3c(=O)[nH]c(C(=O)NCCc4ccc(F)cc4)nc32)cc1OC	-1.3	0.3	21.4	-11.0	74.5*	1
CCNc1nc(SC(C)C(=O)Nc2ccccc2)nc(N2CCOCC2)n1 (stereo unspecified)	10.2	0.4	4.8	-6.0	56.1*	0.9
Cc1cccc(NC(=O)CS(=O)(=O)Cc2ccccc2)n1	18.0	1.1	x	4.0	-9.0	0.8
COc1cccc(OCC(O)CO)c1 (stereo unspecified)	-1.3	0.9	-21.4	4.0	12.5	1
CCn1c(SCC(=O)NCc2cccs2)nnc1-c1ccco1	40.9	0.9	-12.9	1.0	12.1	0.6
COc1ccc(CCNC(=O)CSc2nc3ccccc3o2)cc1OC	79.6*	0.1	x	18.0	88.1*	0.2
COCCCNC(=O)c1cccc(OC)c1OC	56.5*	1.1	-18.1	5.0	-8.5	0.4
CCOC(=O)C1=C(C)Nc2ccccc2N=C1NC(=O)c1cccc(S(=O)(=O)NCc2ccccc2)c1	-6.8	0.7	x	-12.0	32.6	1.1
COc1ccc(-c2nn(-c3ccccc3)cc2C(=O)NCCCn2ccnc2)cc1	95.8*	0	-2.9	-3.0	98.5*	0
Cc1ccc(CN2C(=O)CCC2C(=O)NCCN(CC(C)C)CC(C)C)cc1 (stereo unspecified)	7.9	0.7	-1.3	0.0	27.4	0.9
O=C1CC(N(O)c2ccccc2)C(=O)N1Cc1ccccc1 (stereo unspecified)	78.1*	1	5.9	0.0	1.2	0.2
O=C(NCCc1ccccc1)c1noc2c1CCCCC2	19.9	0.8	19.6	5.0	18.4	0.8
